From ChEMBL document CHEMBL4138056, “T- and B-cell immunosuppressive activity of novel α-santonin analogs with humoral and cellular immune response in Balb/c mice” (Medchemcomm, 2017)

Tests used:
[1] = system: B-cell line; test: Cytotoxicity against Balb/c mouse B cells assessed as decrease cell survival at 100 uM by MTT assay; format: cell-based
How it was run: (§1)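 Balb/c splenocytes (RBC lysed with tris-ammonium chloride, trypan blue viability) seeded at 1×10^6 cells/mL with Con A or LPS (10 μg/mL each) and test agent at 1, 10 or 100 μM for 48 h at 37 °C, 5% CO2; MTT added for 4 h, formazan dissolved in DMSO, OD 540 nm. Cytotoxicity scored +/−; triplicate, three separate experiments.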

[2] = system: Murine T-cell line; test: Cytotoxicity against Balb/c mouse T cells assessed as decrease in cell survival at 10 uM by MTT assay; format: cell-based; how it was run: as §1
[3] = system: Murine T-cell line; test: Cytotoxicity against Balb/c mouse T cells assessed as decrease in cell survival at 100 uM by MTT assay; format: cell-based; how it was run: as §1
[4] = system: Murine T-cell line; test: Immunosuppressive activity in Balb/c mouse T cells assessed as inhibition of ConA-induced cell proliferation at 100 uM after 48 hrs by MTT assay relative to control
[5] = system: B-cell line; test: Immunostimulant activity in Balb/c mouse B cells assessed as induction of LPS-induced cell proliferation at 1 uM after 48 hrs by MTT assay relative to control; format: cell-based
How it was run: (§2)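 Balb/c spleen single-cell suspension, RBCs lysed with tris-ammonium chloride, viability by trypan blue; 1×10^6 cells/mL stimulated with LPS (10 μg/mL) for B cells, test agent 1, 10 or 100 μM, 48 h at 37 °C, 5% CO2. MTT 4 h, DMSO solubilization, OD 540 nm; % change vs mitogen control; triplicate, three separate experiments.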

[6] = system: Murine T-cell line; test: Immunosuppressive activity in Balb/c mouse T cells assessed as inhibition of ConA-induced cell proliferation at 1 uM after 48 hrs by MTT assay relative to control
[7] = system: B-cell line; test: Immunosuppressive activity in Balb/c mouse B cells assessed as inhibition of LPS-induced cell proliferation at 100 uM after 48 hrs by MTT assay relative to control; format: functional; how it was run: as §2
[8] = system: Murine T-cell line; test: Immunosuppressive activity in Balb/c mouse T cells assessed as inhibition of ConA-induced cell proliferation at 10 uM after 48 hrs by MTT assay relative to control
[9] = system: Murine T-cell line; test: Cytotoxicity against Balb/c mouse T cells assessed as decrease in cell survival at 1 uM by MTT assay; format: cell-based; how it was run: as §1
[10] = system: B-cell line; test: Cytotoxicity against Balb/c mouse B cells assessed as decrease cell survival at 1 uM by MTT assay; format: cell-based; how it was run: as §1
[11] = system: B-cell line; test: Immunosuppressive activity in Balb/c mouse B cells assessed as inhibition of LPS-induced cell proliferation at 10 uM after 48 hrs by MTT assay relative to control; format: functional; how it was run: as §2
[12] = system: B-cell line; test: Cytotoxicity against Balb/c mouse B cells assessed as decrease cell survival at 10 uM by MTT assay; format: cell-based; how it was run: as §1
[13] = system: B-cell line; test: Immunosuppressive activity in Balb/c mouse B cells assessed as inhibition of LPS-induced cell proliferation at 1 uM after 48 hrs by MTT assay relative to control; format: functional; how it was run: as §2
[14] = system: B-cell line; test: Immunostimulant activity in Balb/c mouse B cells assessed as induction of LPS-induced cell proliferation at 10 uM after 48 hrs by MTT assay relative to control; format: cell-based; how it was run: as §2
[15] = system: Murine T-cell line; test: Immunostimulant activity in Balb/c mouse T cells assessed as induction of ConA-induced cell proliferation at 100 uM after 48 hrs by MTT assay relative to control
[16] = system: B-cell line; test: Immunostimulant activity in Balb/c mouse B cells assessed as induction of LPS-induced cell proliferation at 100 uM after 48 hrs by MTT assay relative to control; format: cell-based; how it was run: as §2
[17] = system: Mus musculus; test: Inhibition of humoral immune response in Balb/c mouse assessed as decrease in sheep RBC hemagglutination at 6.25 mg/kg, po qd administered 6 consecutive days measured on day 7 by micro titration method relative to control; format: functional; conditions: 168 h
How it was run: (§3)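 Female Balb/c mice, groups of six, immunized with SRBC and dosed orally; blood taken on day 7 for primary antibody titre, hemagglutination titre determined by modified microtitration; suppression versus control group.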

[18] = system: Mus musculus; test: Inhibition of delayed-type hypersensitivity reaction in Balb/c mouse assessed as decrease in sheep RBC-induced footpad thickness at 25 mg/kg, po qd administered 6 consecutive days followed by sheep RBC challenge measured after 24 to 48 hrs by spheromicrometer relative to control; format: functional
How it was run: (§4)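 Female Balb/c mice, groups of six, SRBC-immunized; oral dosing starting 2 h after SRBC, then once daily. Six days later baseline left hind footpad thickness read by spheromicrometer, then intradermal footpad challenge with 20 μL of 5×10^9 SRBC/mL; thickness re-measured at 24 and 48 h versus control group.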

[19] = system: Mus musculus; test: Inhibition of delayed-type hypersensitivity reaction in Balb/c mouse assessed as decrease in sheep RBC-induced footpad thickness at 12.5 mg/kg, po qd administered 6 consecutive days followed by sheep RBC challenge measured after 24 to 48 hrs by spheromicrometer relative to control; format: functional; how it was run: as §4
[20] = system: Mus musculus; test: Inhibition of humoral immune response in Balb/c mouse assessed as decrease in sheep RBC hemagglutination at 25 mg/kg, po qd administered 6 consecutive days measured on day 7 by micro titration method relative to control; format: functional; conditions: 168 h; how it was run: as §3
[21] = system: Murine T-cell line; test: Immunostimulant activity in Balb/c mouse T cells assessed as induction of ConA-induced cell proliferation at 10 uM after 48 hrs by MTT assay relative to control

SMILES	Activity [1]	Activity [2]	Activity [3]	inhibition at 100 µM [4] [%]	inhibition at 1 µM [6] [%]	inhibition at 100 µM [7] [%]	inhibition at 10 µM [8] [%]	Activity [9]	Activity [10]	inhibition at 10 µM [11] [%]	Activity [12]	inhibition at 1 µM [13] [%]	Activity [15] [%]	Activity [16] [%]	other results
Cc1cc(OC(=O)C(C)C)c(C)c2c1CC[C@H]1[C@H](C)C(=O)O[C@@H]21	Non-Toxic	Non-Toxic	Non-Toxic	73.2	53.3	52.1	61.5	Non-Toxic	Non-Toxic	33.3	Non-Toxic				Activity [5]: 20.83%
CCCCCCCC(=O)Oc1cc(C)c2c(c1C)[C@@H]1OC(=O)[C@@H](C)[C@@H]1CC2	Toxic	Non-Toxic	Toxic	4.22	50.4	57.3	43.1	Non-Toxic	Non-Toxic		Non-Toxic	37.5			Activity [14]: 53.12%
Cc1cc(OCc2ccccc2)c(C)c2c1CC[C@H]1[C@H](C)C(=O)O[C@@H]21	Toxic	Non-Toxic	Toxic		58		60	Non-Toxic	Non-Toxic	74	Non-Toxic	53	16	29	
Cc1cc(OC(=O)C(C)(C)C)c(C)c2c1CC[C@H]1[C@H](C)C(=O)O[C@@H]21	Non-Toxic	Non-Toxic	Non-Toxic	75	35.1	80.5	58.1	Non-Toxic	Non-Toxic	66	Non-Toxic	48.7			inhibition in vivo at 6.25 mg/kg [17]: 28%; inhibition in vivo at 25 mg/kg [18]: 35%; inhibition in vivo at 12.5 mg/kg [19]: 30%; inhibition in vivo at 25 mg/kg [20]: 41%
CCCCC(=O)Oc1cc(C)c2c(c1C)[C@@H]1OC(=O)[C@@H](C)[C@@H]1CC2	Toxic	Non-Toxic	Toxic		43.2		29.6	Non-Toxic	Non-Toxic	49	Non-Toxic	2.08	28.16	6.25	
CC1=C2[C@H]3OC(=O)[C@@H](C)[C@@H]3CC[C@@]2(C)C=CC1=O [SANTONIN]	Non-Toxic	Non-Toxic	Non-Toxic	8.16	35.4	33.2		Non-Toxic	Non-Toxic	27.1	Non-Toxic	19			Activity [21]: 3.55%
